Activity calls are given as the source filed them.
How the values were obtained:
[1] = tested on: Heterodera zeae; experiment: Nematicidal activity against Heterodera zeae infective stage larvae assessed as nematode mortality at 1% under dark conditions measured 48 hr post dose by stereoscopic microscopy; assay type: functional
Outline: (§1)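 Freshly hatched H. zeae second-stage juveniles, 100 per Petri plate, three replicates. Samples in MeOH, DMSO or water were tested in glass cavity blocks; petroleum ether samples were dried onto the block and larvae transferred on agar pieces. Percentages are dilutions of 30 mg/mL stocks (extracts/fractions) or 1 mg/mL stocks (pure compounds). Incubated at 28 ± 2 °C in light or dark box; mortality averaged over three replicates.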

[2] = tested on: Heterodera zeae; experiment: Nematicidal activity against Heterodera zeae infective stage larvae assessed as nematode mortality at 0.5% under light conditions measured 48 hr post dose by stereoscopic microscopy; assay type: functional; outline: as §1
[3] = tested on: Heterodera zeae; experiment: Nematicidal activity against Heterodera zeae infective stage larvae assessed as nematode mortality at 5% under light conditions measured 5 to 60 min post dose by stereoscopic microscopy; assay type: functional, organism-based
Outline: (§2)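 H. zeae freshly hatched second-stage juveniles, 100 per plate, three replicates, at 28 ± 2 °C under light or in a dark box. Dilutions are % of a stock: 30 mg/mL for extracts/fractions, 1 mg/mL for pure compounds. Methanol-, DMSO- or water-soluble samples were tested in glass cavity blocks. Petroleum ether-soluble samples were air-dried in the block and covered with agar pieces bearing cultured larvae. Mortality was followed over 5–60 min; each value is the mean of three experiments.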

[4] = tested on: Heterodera zeae; experiment: Nematicidal activity against Heterodera zeae infective stage larvae assessed as nematode mortality at 0.125% under dark conditions measured 24 hr post dose by stereoscopic microscopy; assay type: functional; outline: as §1
[5] = tested on: Heterodera zeae; experiment: Nematicidal activity against Heterodera zeae infective stage larvae assessed as nematode mortality at 0.25% under light conditions measured 24 hr post dose by stereoscopic microscopy; assay type: functional; outline: as §1
[6] = tested on: Heterodera zeae; experiment: Nematicidal activity against Heterodera zeae infective stage larvae assessed as nematode mortality at 0.125% under dark conditions measured 48 hr post dose by stereoscopic microscopy; assay type: functional; outline: as §1
[7] = tested on: Heterodera zeae; experiment: Nematicidal activity against Heterodera zeae infective stage larvae assessed as nematode mortality at 0.125% under light conditions measured 5 to 60 min post dose by stereoscopic microscopy; assay type: functional, organism-based; outline: as §2
[8] = tested on: Heterodera zeae; experiment: Nematicidal activity against Heterodera zeae infective stage larvae assessed as nematode mortality at 0.25% under light conditions measured 48 hr post dose by stereoscopic microscopy; assay type: functional; outline: as §1
[9] = tested on: Heterodera zeae; experiment: Nematicidal activity against Heterodera zeae infective stage larvae assessed as nematode mortality at 0.5% under light conditions measured 24 hr post dose by stereoscopic microscopy; assay type: functional; outline: as §1
[10] = tested on: Heterodera zeae; experiment: Nematicidal activity against Heterodera zeae infective stage larvae assessed as nematode mortality at 1% under light conditions measured 5 to 60 min post dose by stereoscopic microscopy; assay type: functional, organism-based; outline: as §2
[11] = tested on: Heterodera zeae; experiment: Nematicidal activity against Heterodera zeae infective stage larvae assessed as nematode mortality at 0.5% under dark conditions measured 5 to 60 min post dose by stereoscopic microscopy; assay type: functional, organism-based; outline: as §2
[12] = tested on: Heterodera zeae; experiment: Nematicidal activity against Heterodera zeae infective stage larvae assessed as nematode mortality at 0.25% under dark conditions measured 24 hr post dose by stereoscopic microscopy; assay type: functional; outline: as §1
[13] = tested on: Heterodera zeae; experiment: Nematicidal activity against Heterodera zeae infective stage larvae assessed as nematode mortality at 1% under dark conditions measured 5 to 60 min post dose by stereoscopic microscopy; assay type: functional, organism-based; outline: as §2
[14] = tested on: Heterodera zeae; experiment: Nematicidal activity against Heterodera zeae infective stage larvae assessed as nematode mortality at 0.5% under dark conditions measured 24 hr post dose by stereoscopic microscopy; assay type: functional; outline: as §1
[15] = tested on: Heterodera zeae; experiment: Nematicidal activity against Heterodera zeae infective stage larvae assessed as nematode mortality at 2% under light conditions measured 5 to 60 min post dose by stereoscopic microscopy; assay type: functional, organism-based; outline: as §2
[16] = tested on: Heterodera zeae; experiment: Nematicidal activity against Heterodera zeae infective stage larvae assessed as nematode mortality at 1% under light conditions measured 24 hr post dose by stereoscopic microscopy; assay type: functional; outline: as §1
[17] = tested on: Heterodera zeae; experiment: Nematicidal activity against Heterodera zeae infective stage larvae assessed as nematode mortality at 2% under dark conditions measured 5 to 60 min post dose by stereoscopic microscopy; assay type: functional, organism-based; outline: as §2
[18] = tested on: Heterodera zeae; experiment: Nematicidal activity against Heterodera zeae infective stage larvae assessed as nematode mortality at 0.125% under light conditions measured 72 hr post dose by stereoscopic microscopy; assay type: functional; outline: as §1
[19] = tested on: Heterodera zeae; experiment: Nematicidal activity against Heterodera zeae infective stage larvae assessed as nematode mortality at 0.25% under dark conditions measured 72 hr post dose by stereoscopic microscopy; assay type: functional; outline: as §1
[20] = tested on: Heterodera zeae; experiment: Nematicidal activity against Heterodera zeae infective stage larvae assessed as nematode mortality at 0.25% under light conditions measured 5 to 60 min post dose by stereoscopic microscopy; assay type: functional, organism-based; outline: as §2
[21] = tested on: Heterodera zeae; experiment: Nematicidal activity against Heterodera zeae infective stage larvae assessed as nematode mortality at 0.125% under dark conditions measured 72 hr post dose by stereoscopic microscopy; assay type: functional; outline: as §1
[22] = tested on: Heterodera zeae; experiment: Nematicidal activity against Heterodera zeae infective stage larvae assessed as nematode mortality at 1% under light conditions measured 48 hr post dose by stereoscopic microscopy; assay type: functional; outline: as §1
[23] = tested on: Heterodera zeae; experiment: Nematicidal activity against Heterodera zeae infective stage larvae assessed as nematode mortality at 0.5% under light conditions measured 5 to 60 min post dose by stereoscopic microscopy; assay type: functional, organism-based; outline: as §2
[24] = tested on: Heterodera zeae; experiment: Nematicidal activity against Heterodera zeae infective stage larvae assessed as nematode mortality at 0.25% under dark conditions measured 48 hr post dose by stereoscopic microscopy; assay type: functional; outline: as §1
[25] = tested on: Heterodera zeae; experiment: Nematicidal activity against Heterodera zeae infective stage larvae assessed as nematode mortality at 0.5% under dark conditions measured 48 hr post dose by stereoscopic microscopy; assay type: functional; outline: as §1
[26] = tested on: Heterodera zeae; experiment: Nematicidal activity against Heterodera zeae infective stage larvae assessed as nematode mortality at 0.125% under light conditions measured 48 hr post dose by stereoscopic microscopy; assay type: functional; outline: as §1
[27] = tested on: Heterodera zeae; experiment: Nematicidal activity against Heterodera zeae infective stage larvae assessed as nematode mortality at 0.125% under light conditions measured 24 hr post dose by stereoscopic microscopy; assay type: functional; outline: as §1
[28] = tested on: Heterodera zeae; experiment: Nematicidal activity against Heterodera zeae infective stage larvae assessed as nematode mortality at 1% under dark conditions measured 24 hr post dose by stereoscopic microscopy; assay type: functional; outline: as §1
[29] = tested on: Heterodera zeae; experiment: Nematicidal activity against Heterodera zeae infective stage larvae assessed as nematode mortality at 0.125% under dark conditions measured 5 to 60 min post dose by stereoscopic microscopy; assay type: functional, organism-based; outline: as §2
[30] = tested on: Heterodera zeae; experiment: Nematicidal activity against Heterodera zeae infective stage larvae assessed as nematode mortality at 0.25% under light conditions measured 72 hr post dose by stereoscopic microscopy; assay type: functional; outline: as §1
[31] = tested on: Heterodera zeae; experiment: Nematicidal activity against Heterodera zeae infective stage larvae assessed as nematode mortality at 0.25% under dark conditions measured 5 to 60 min post dose by stereoscopic microscopy; assay type: functional, organism-based; outline: as §2
[32] = tested on: Heterodera zeae; experiment: Nematicidal activity against Heterodera zeae infective stage larvae assessed as nematode mortality at 5% under dark conditions measured 5 to 60 min post dose by stereoscopic microscopy; assay type: functional, organism-based; outline: as §2
[33] = tested on: Heterodera zeae; experiment: Nematicidal activity against Heterodera zeae infective stage larvae assessed as nematode mortality at 0.5% under dark conditions measured 72 hr post dose by stereoscopic microscopy; assay type: functional; outline: as §1
[34] = tested on: Heterodera zeae; experiment: Nematicidal activity against Heterodera zeae infective stage larvae assessed as nematode mortality at 0.5% under light conditions measured 72 hr post dose by stereoscopic microscopy; assay type: functional; outline: as §1

CCCCCCCC/C=C\CCCCCCCC(=O)O [OLEIC ACID]
inactive: Activity [3] | Activity [7] | Activity [10] | Activity [11] | Activity [13] | Activity [15] | Activity [17] | Activity [20] | Activity [23] | Activity [29] | Activity [31] | Activity [32]
100%: mortality [1] | mortality [2] | mortality [18] | mortality [22] | mortality [25] | mortality [30]
40%: mortality [14]
50%: mortality [8] | mortality [9] | mortality [16] | mortality [26] | mortality [28]
10%: mortality [4] | mortality [5] | mortality [6] | mortality [12] | mortality [19] | mortality [21] | mortality [24] | mortality [27]

C[C@@H]1O[C@@H](OC[C@H]2O[C@@H](Oc3c(-c4ccc(O)c(O)c4)oc4cc(O)cc(O)c4c3=O)[C@H](O)[C@@H](O)[C@@H]2O)[C@H](O)[C@H](O)[C@H]1O [RUTIN]
70%: mortality [6] | mortality [19] | mortality [21] | mortality [24]
inactive: Activity [3] | Activity [7] | Activity [10] | Activity [11] | Activity [13] | Activity [15] | Activity [17] | Activity [20] | Activity [23] | Activity [29] | Activity [31] | Activity [32]
100%: mortality [2] | mortality [8] | mortality [9] | mortality [14] | mortality [16] | mortality [22] | mortality [26] | mortality [28]
0%: mortality [4] | mortality [5] | mortality [12] | mortality [27]

CCCCCCCC/C=C\CCCCCCCC(=O)OC [METHYL OLEATE]
50%: mortality [8] | mortality [9] | mortality [16] | mortality [26] | mortality [28]
100%: mortality [1] | mortality [2] | mortality [18] | mortality [22] | mortality [25] | mortality [30]
40%: mortality [14]
inactive: Activity [3] | Activity [7] | Activity [10] | Activity [11] | Activity [13] | Activity [15] | Activity [17] | Activity [20] | Activity [23] | Activity [29] | Activity [31] | Activity [32]
10%: mortality [4] | mortality [5] | mortality [6] | mortality [12] | mortality [19] | mortality [21] | mortality [24] | mortality [27]

CCCCCCCCCCCCCCCCCC(=O)O [STEARIC ACID]
70%: mortality [2] | mortality [8] | mortality [18] | mortality [21] | mortality [24] | mortality [25]
40%: mortality [4] | mortality [5] | mortality [12]
inactive: Activity [3] | Activity [7] | Activity [10] | Activity [11] | Activity [13] | Activity [15] | Activity [17] | Activity [20] | Activity [23] | Activity [29] | Activity [31] | Activity [32]
100%: mortality [1] | mortality [33] | mortality [16] | mortality [34] | mortality [19] | mortality [28] | mortality [30]
50%: mortality [6] | mortality [9] | mortality [14] | mortality [26] | mortality [27]
